pIC50: −log10 of the molar value. Calls of active or inactive are those of the source. The calls are words filed in the database; no cut-off is given here.
What was measured:
Plasmodium falciparum [1] = experiment: Resistance index, ratio of IC50 for chloroquine-resistant ring stage Plasmodium falciparum W2 to IC50 for chloroquine-sensitive ring stage Plasmodium falciparum 3D7; type: functional
How it was run: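 W2 IC50 divided by 3D7 IC50. Both were measured by 48 h YOYO-1 flow-cytometric growth assay on sorbitol-synchronised 1% ring-stage cultures in human erythrocytes at 37 C under 3% O2.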

[2] = Selectivity index, ratio of IC50 for african green monkey Vero cells to IC50 for chloroquine-resistant ring stage Plasmodium falciparum W2; type: toxicity, cell-based; conditions: read-out: Ratio IC50
How it was run: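 Vero IC50 divided by W2 IC50. Vero: 15000 cells/well adhered overnight, then log dilutions from 30 mg/mL DMSO stock for 48 h. MTT 0.5 mg/mL final for 2 h at 37 C, formazan dissolved in 95% ethanol, A570 read against DMSO vehicle as 100% viability. W2: 48 h YOYO-1 flow-cytometric growth assay in human erythrocytes.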

[3] = Drug uptake in Plasmodium falciparum infected in human erythrocyte food vacuoles at 5 uM after 3 hrs by fluorescence microscopy; type: ADME, cell-based
How it was run: (§1)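 Human erythrocyte P. falciparum culture at 1.9% parasitemia, given 5 μM compound or DMSO solvent control for 3 h at room temperature in the dark. Washed gently with PBS, placed on poly-Lys-coated coverslips and imaged directly by phase contrast and fluorescence microscopy, 100× oil objective.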

[4] = Inhibition of Plasmodium falciparum falcipain 3
Plasmodium berghei = experiment: Antiplasmodial activity against GFP-expressing liver stage Plasmodium berghei sporozoites infected in human Huh-7 cells at 5 uM by fluorescence activated cell sorting based method; type: functional, organism-based
How it was run: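 Huh7 human hepatoma cells infected with GFP-expressing P. berghei sporozoites, compound at 5 μM. Read-out by FACS: invasion as % GFP-positive cells 2 h after sporozoite addition; development as GFP fluorescence intensity of positive cells at 48 h. Cells trypsinized for 5 min at 37 C, then resuspended in 2% FCS/PBS before analysis.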

Heme = experiment: Binding affinity to heme by UV-visible titration
How it was run: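 Hematin monomer (FPIX-OH, 10 μM) in pH 5.5 HEPES-buffered 40% DMSO v/v at 25 C, titrated with ligand from 100 μM solution until above hematin concentration. Stirred 1 min per addition; spectra 230–500 nm, Soret change at 402 nm. Absorbance dilution-corrected, nonlinear fit for Kd; Kass calculated from Kd.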

[5] = Drug uptake in Plasmodium falciparum infected in human erythrocyte nucleus at 5 uM after 3 hrs by fluorescence microscopy; type: ADME, cell-based; how it was run: as §1
Nucleic Acid [6] = experiment: Binding affinity to DNA assessed as quenching fluorescence intensity by UV-visible spectrophotometry; type: nucleic-acid assay
Plasmodium falciparum [7] = experiment: Antiplasmodial activity against chloroquine-sensitive ring stage Plasmodium falciparum 3D7 infected in human red blood cells after 48 hrs; type: functional, organism-based; conditions: 3D7, 48 h
Plasmodium falciparum [8] = experiment: Antiplasmodial activity against chloroquine-sensitive, mefloquine-resistant ring stage Plasmodium falciparum D6 infected in human red blood cells after 48 hrs; type: functional, organism-based; conditions: D6, 48 h
Nucleic Acid [9] = experiment: Binding affinity to s(GATCCTAGGATC)2-DNA by fluorescence spectroscopy; type: nucleic-acid assay
How it was run: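 Buffer 0.01 M phosphate pH 7.4, 0.1 M NaCl, 25.0 C, 1 cm quartz cuvettes. Fluorescence: excitation 339 nm, emission 450–500 nm. Dilution-corrected intensity change fitted to single-site binding for Kd; Kass taken as 1/Kd.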

[10] = Inhibition of hematin assessed as quenching fluorescence intensity at 1:1 drug-hematin ratio by UV-visible titration; type: functional; conditions: dose or concentration not given here
Plasmodium falciparum [11] = experiment: Antiplasmodial activity against chloroquine and pyrimethamine-resistant ring stage Plasmodium falciparum V1/S infected in human red blood cells after 48 hrs; type: functional, organism-based
Vero = experiment: Cytotoxicity against african green monkey Vero cells after 48 hrs by MTT assay; type: cell-based; conditions: Chlorocebus sabaeus
How it was run: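 Vero monkey kidney cells in DMEM with 10% FBS at 37 C, 7% CO2; seeded 15000 cells/well and adhered overnight. Log dilutions from 30 mg/mL DMSO stock, 48 h exposure. MTT at 0.5 mg/mL final for 2 h; formazan dissolved in 95% ethanol, read at 570 nm. Viability relative to DMSO-medium wells; IC50 from concentration–viability curve; doxorubicin as standard.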

[12] = Inhibition of Plasmodium falciparum falcipain 2
Nucleic Acid [13] = experiment: Binding affinity to s(GATCCTAGGATC)2-DNA by UV-visible spectrophotometry; type: nucleic-acid assay

Row | Structure (SMILES) | Ratio IC50 (Plasmodium falciparum [1]) | selectivity ratio [2] | Drug uptake [3] | pIC50 [4] | Activity (Plasmodium berghei) | Ka (Heme) [×10⁶ /M] | Drug uptake [5] | Activity (Nucleic Acid [6]) [%] | pIC50 (Plasmodium falciparum [7]) | pIC50 (Plasmodium falciparum [8]) | Ka (Nucleic Acid [9]) [×10⁶ /M] | inhibition [10] [%] | pIC50 (Plasmodium falciparum [11]) | pIC50 (Vero) | pIC50 [12] | Ka (Nucleic Acid [13]) [×10⁶ /M]
1 | C[n+]1c2ccccc2c(NC2CCNCC2)c2[nH]c3ccccc3c21.[Cl-] | 0.7 | 1410 | Active | 5.10 | inactive | 0.154 | Active | 20 | 7.64 | 7.23 | 0.74 | 60 | 7.22 | 4.21 | 5.19 | 
2 | C[n+]1c2ccccc2cc2[n-]c3ccccc3c21.Cl [CRYPTOLEPINE HYDROCHLORIDE] | 2.9 | 1.4 | Active | < 4.30 | inactive | 0.045 | Active |  | 6.37 | 6.65 |  |  | 6.59 | 5.98 | 4.42 | 0.25

Source: ChEMBL document CHEMBL1671820, “Incorporation of basic side chains into cryptolepine scaffold: structure-antimalarial activity relationships and mechanistic studies” (J Med Chem, 2011)
